According to ChEMBL document CHEMBL1135693, “Solid-phase synthesis of polyamine toxin analogues: potent and selective antagonists of Ca2+-permeable AMPA receptors” (J Med Chem, 2002):

Tests used:
Glutamate receptor 1 [1] = target: T1, Glutamate receptor 1 (Homo sapiens, UniProt P42261); test: Inhibition of the (-40 mV) current elicited by 100 uM glutamate by simultaneous co-application in xenopus oocytes injected with GluR1 flop RNA.; assay type: cell-based, Oocyte
Method in brief: (§1)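 Two-electrode voltage clamp of stage V–VI Xenopus laevis oocytes (collagenase-isolated), injected with 5-30 ng GluR1 flop cRNA, recorded 3-14 days later in Ringer (pH 7.5; low-Ca2+ Ringer for high-current cells).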

Glutamate receptor 1 [2] = target: T1, Glutamate receptor 1; test: Inhibition of the (-80 mV) current elicited by 100 uM glutamate by simultaneous co-application in xenopus oocytes injected with GluR1 flop RNA.; assay type: cell-based, Oocyte; method in brief: as §1
[3] = Ratio of Ki value at -40 mV to that of -80 mV was determined; assay type: functional
[4] = Inhibition of the current elicited by 100 uM glutamate by simultaneous co-application of the antagonist in xenopus oocytes injected with a 1:1 mixture of GluR1 flop and GluR2 flop RNA as well as GluR5(Q).; assay type: functional, cell-based, Xenopus laevis; details: oocyte
Method in brief: (§2)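 Xenopus laevis oocytes (stage V–VI) injected with 5-30 ng cRNA, either 1:1 GluR1 flop + GluR2 flop or GluR5(Q) flop. After 3-14 days, two-electrode voltage clamp recordings were made in Ringer pH 7.5 (low-Ca2+ Ringer if currents were high). […] Values are means of two independent measurements in triplicate.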

[5] = Inhibition of the current elicited by 100 uM glutamate by simultaneous co-application of the antagonist in xenopus oocytes injected with a 1:1 mixture of GluR1 flop and GluR2 flop RNA; assay type: functional, cell-based, Xenopus laevis; details: oocyte; method in brief: as §2

T1 sequence (P42261 whole entry): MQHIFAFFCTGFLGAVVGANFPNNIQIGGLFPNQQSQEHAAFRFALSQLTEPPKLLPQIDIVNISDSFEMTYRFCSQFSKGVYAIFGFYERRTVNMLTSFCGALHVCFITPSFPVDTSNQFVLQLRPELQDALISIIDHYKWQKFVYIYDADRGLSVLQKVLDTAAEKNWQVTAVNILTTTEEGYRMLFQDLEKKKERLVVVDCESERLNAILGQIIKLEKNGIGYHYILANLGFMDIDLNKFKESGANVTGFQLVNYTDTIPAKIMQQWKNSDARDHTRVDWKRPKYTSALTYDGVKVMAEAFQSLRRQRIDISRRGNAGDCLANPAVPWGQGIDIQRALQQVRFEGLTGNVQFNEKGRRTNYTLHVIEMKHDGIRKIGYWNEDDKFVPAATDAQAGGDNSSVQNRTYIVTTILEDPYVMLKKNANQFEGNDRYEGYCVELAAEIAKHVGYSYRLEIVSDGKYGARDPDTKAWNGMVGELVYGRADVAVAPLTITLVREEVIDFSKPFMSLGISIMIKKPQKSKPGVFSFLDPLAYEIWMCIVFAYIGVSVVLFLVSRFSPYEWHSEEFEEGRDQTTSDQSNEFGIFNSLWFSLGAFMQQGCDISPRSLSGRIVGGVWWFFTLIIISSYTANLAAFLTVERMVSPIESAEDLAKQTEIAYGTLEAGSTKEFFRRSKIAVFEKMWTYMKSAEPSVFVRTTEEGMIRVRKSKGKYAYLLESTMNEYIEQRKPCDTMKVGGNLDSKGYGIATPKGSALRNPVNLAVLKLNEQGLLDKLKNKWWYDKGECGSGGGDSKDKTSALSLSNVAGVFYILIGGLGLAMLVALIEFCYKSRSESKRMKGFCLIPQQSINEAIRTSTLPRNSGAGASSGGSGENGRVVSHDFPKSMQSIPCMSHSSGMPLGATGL

SMILES	Ki (Glutamate receptor 1 [1]) [µM]	Ki (Glutamate receptor 1 [2]) [µM]	Ratio [3]	Ki [4] [µM]	Ki [5] [µM]
CCC(=O)NC(Cc1ccc(O)cc1)C(=O)NCCCCCCCCNCCCN (configuration not stated)	0.28	0.1	2.8		
CCCC(=O)NC(Cc1ccc(O)cc1)C(=O)NCCCCCCCCCNCCN (configuration not stated)	6.2	0.41		2.1	> 10
NCCCNCCCCCCCCNC(=O)C(Cc1ccc(O)cc1)NC(=O)c1ccncc1 (configuration not stated)	0.33	0.064	5.1		
CCCCCC(=O)NC(Cc1ccc(O)cc1)C(=O)NCCCCCCCCNCCCN (configuration not stated)	1	0.068	14.7		
NCCCNCCCCCCCCNC(=O)C(Cc1ccc(O)cc1)NC(=O)CCc1ccccc1 (configuration not stated)	0.254	0.25	1		
CCCC(=O)NC(Cc1ccc(O)cc1)C(=O)NCCCNCCCCNCCCN (configuration not stated)	170	22		0.015	> 5
CCCC(=O)NC(Cc1ccc(O)cc1)C(=O)NCCCCCCNCCCCCN (configuration not stated)	> 10	0.468		0.8	6.4
NCCCNCCCCCCCCNC(=O)C(Cc1ccc(O)cc1)NC(=O)c1ccccn1 (configuration not stated)	0.17	0.13	1.3		
CCCC(=O)NC(Cc1ccc(O)cc1)C(=O)NCCCCNCCCCCCCN (configuration not stated)	0.135	0.038	3.6	0.06	> 10
CCCC(=O)NC(Cc1ccc(O)cc1)C(=O)NCCCCCNCCCCCCN (configuration not stated)	0.287	0.0033	86	2.2	5.2
NCCCNCCCCCCCCNC(=O)C(Cc1ccc(O)cc1)NC(=O)c1cccnc1 (configuration not stated)	0.21	0.088	2.4		
CC(=O)NC(Cc1ccc(O)cc1)C(=O)NCCCCCCCCNCCCN (configuration not stated)	0.3	0.22	1.4		
CC(C)(C)C(=O)NC(Cc1ccc(O)cc1)C(=O)NCCCCCCCCNCCCN (configuration not stated)	0.14	0.09	1.6		
NCCCNCCCCCCCCNC(=O)C(Cc1ccc(O)cc1)NC(=O)c1ccccc1 (configuration not stated)	0.25	0.13	1.9		
NCCCNCCCCCCCCNC(=O)C(Cc1ccc(O)cc1)NC(=O)C1CCCCC1 (configuration not stated)	0.24	0.078	3.1		
NCCCNCCCCCCCCNC(=O)C(Cc1ccc(O)cc1)NC(=O)/C=C/c1ccccc1 (configuration not stated)	0.17	0.11	1.5		
CCCC(=O)NC(Cc1ccc(O)cc1)C(=O)NCCCCCCCCNCCCN (configuration not stated)	8	0.065		0.25	> 10
NCCCNCCCCCCCCNC(=O)C(Cc1ccc(O)cc1)NC(=O)Cc1ccccc1 (configuration not stated)	0.25	0.11	2.3		
CCCC(=O)NC(Cc1ccc(O)cc1)C(=O)NCCCCCCCNCCCCN (configuration not stated)	3	0.168	18	0.29	1.6
